Experimental findings from ChEMBL document CHEMBL4840303, “Design, synthesis, biological evaluation and pharmacophore model analysis of novel tetrahydropyrrolo[3,4-c]pyrazol derivatives as potential TRKs inhibitors” (Eur J Med Chem, 2021) are described below.

The test system of data set [1] is KM12. In words: Cell cycle arrest in human KM12 cells assessed as accumulation of cells at S phase at 125 nM measured after 48 hrs by AnnexinV-FITC/PI staining based flowcytometry method relative to control. Format: functional.
Data set [2] in a line: Stability in human liver microsomes assessed as half life at 100 uM measured after 60 mins by LC-MS/MS analysis. Format: ADME, Microsome. Conditions: 1 h. Summed up:
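Human liver microsomes diluted to 0.59 mg/mL working solution in 100 mM potassium phosphate, prewarmed 10 min at 37 °C; compound added from a 100 µM working solution. NADPH (in 10 mM MgCl2) added to one plate, buffer instead in no-cofactor control. Incubated at 37 °C, quenched at 5, 15, 30, 45, 60 min, centrifuged, analysed by LC-MS/MS.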

The target of data set [3] is AMP-activated protein kinase, AMPK (Homo sapiens) (UniProt P54646+O43741+P54619+Q9UGJ0+Q9Y478+Q13131+Q9UGI9). In words: Inhibition of recombinant GST-tagged His-tagged full length human AMPK expressed in baculovirus expression system at 1 uM measured by select screen assay. Summed up:
(§1)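 Single-concentration profiling at 1.0 µM in a 28-kinase SelectScreen panel; percent inhibition reported.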

Data set [4] deals with KM12. Nature of the data set: Cell cycle arrest in human KM12 cells assessed as accumulation of cells at less G1 phase at 62.5 nM measured after 48 hrs by AnnexinV-FITC/PI staining based flowcytometry method relative to control. In kind it is functional.
Data set [5] deals with Dual specificity mitogen-activated protein kinase kinase 1 (Homo sapiens) (UniProt Q02750). Nature of the data set: Inhibition of recombinant His-tagged full length human MEK expressed in baculovirus expression system at 1 uM measured by select screen assay relative to control. Summed up: as §1
In data set [6] the test system is KM12. In words: Induction of apoptosis in human KM12 cells assessed as viable cells at 250 nM measured after 48 hrs by AnnexinV-FITC/PI staining based flowcytometry assay relative to control. In kind it is functional. To be noted: read-out: Activity. Summed up: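 10^5 cells in Annexin V binding buffer stained with FITC-Annexin V and PI for 10 min at room temperature in the dark, diluted with PBS and analysed by flow cytometry (FITC 494/518 nm, PI 535/617 nm).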

For data set [7], the system named is KM12. In words: Induction of apoptosis in human KM12 cells assessed as early apoptotic cells at 250 nM measured after 48 hrs by AnnexinV-FITC/PI staining based flowcytometry assay relative to control. In kind it is functional. Summed up:
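They were detached with trypsin, washed twice in PBS, and 10^5 cells were suspended in Annexin V binding buffer. Cells were stained with FITC-Annexin V and PI for 10 min at room temperature in the dark, diluted with PBS and analysed by flow cytometry.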

Data set [8] relates to KM12. In words: Cell cycle arrest in human KM12 cells assessed as accumulation of cells at greater G1 phase at 125 nM measured after 48 hrs by AnnexinV-FITC/PI staining based flowcytometry method relative to control. In kind it is functional.
The subject of data set [9] is KM12. Nature of the data set: Cell cycle arrest in human KM12 cells assessed as accumulation of cells at less G1 phase at 1000 nM measured after 48 hrs by AnnexinV-FITC/PI staining based flowcytometry method relative to control. In kind it is functional.

Chain of Dual specificity mitogen-activated protein kinase kinase 1 (Homo sapiens) (Q02750 whole entry): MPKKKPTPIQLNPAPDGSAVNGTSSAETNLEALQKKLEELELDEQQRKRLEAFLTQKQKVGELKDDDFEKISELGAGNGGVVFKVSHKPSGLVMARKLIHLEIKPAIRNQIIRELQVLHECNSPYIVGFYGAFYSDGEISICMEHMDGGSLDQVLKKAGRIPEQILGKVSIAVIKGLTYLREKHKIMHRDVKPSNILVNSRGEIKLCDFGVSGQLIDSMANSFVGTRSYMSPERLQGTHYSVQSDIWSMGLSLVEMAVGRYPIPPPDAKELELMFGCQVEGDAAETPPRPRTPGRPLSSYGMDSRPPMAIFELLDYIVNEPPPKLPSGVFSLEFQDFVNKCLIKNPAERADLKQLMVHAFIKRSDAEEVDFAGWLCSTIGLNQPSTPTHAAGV

Consider `CN1CCN(c2ccc(C(=O)Nc3n[nH]c4c3CN(Cc3cc(F)cc(F)c3)C4(C)C)cc2)CC1`, for which the Activity worked out at 21.5% in the data set with KM12 [1]; 3.63% in the data set with KM12 [4]; 32.95% with KM12 [7]; 2.45% with KM12 [8]; 7.77% in the data set on KM12 [9]. Moreover, in data set [2], the t1/2 stood at 29.6 min. Moreover, the results for the inhibition in data set [3] and in [5] were 53% and 8%, respectively. For the same compound, the viability at 0.25 µM in the data set on KM12 [6] was 30.2%.

As a reminder, the inhibition is the drop in the measured response relative to a control, in per cent.
